Bioassay records as filed in PubChem BioAssay.
In the library only some 4.1% were active in any assay of this set; here they are far more common.
hERG protect: hERG rescue from dofetilide block, primary screen, cell-based, CHO-hERG, FluxOR thallium flux, dofetilide IC70; dofetilide IC70 present; hit rate 0.51% among 310,000; AID 1511, 2009; Voltage-gated inwardly rectifying potassium channel KCNH2 (Homo sapiens), Q12809; activation (rescue from dofetilide block), less the hit threshold, % at 10 µM;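 active = activation above the mean of controls blocked by dofetilide plus 5 SD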;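 also: thallium influx through hERG after potassium depolarization seen as dye fluorescence rise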
KCNK3 block: human KCNK3 channel inhibitors, primary screen, CHO cells, FluxOR thallium flux, B-score; FluxOR fluorescence; hits give low values; B-score at 10 µM; hit rate 0.84% among 340,000;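 active = B-score under library mean minus 4 SD, starting fluorescence ratio at most library mean plus 5 SD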;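 also: more negative B-score means stronger inhibition of thallium flux through KCNK3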
KCNQ1 inh: inhibitors of human KCNQ1 channel, primary screen, cell-based, thallium flux, high-throughput; Potassium voltage-gated channel subfamily KQT member 1 (Homo sapiens), P51787; CHO-K1 KCNQ1, FluxOR thallium flux fluorescence; hits give high values; B-score at 10 µM; hit rate 1.3% among 310,000;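 active = compounds whose thallium flux B-score, printed positive for inhibition, exceeds three library SD while starting fluorescence stays within three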;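 also: channel opened by potassium depolarization with thallium stimulus after 20 min compound exposure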
KCNQ1 act: potentiators or activators of KCNQ1 channel, primary screen, cell-based, thallium flux, high-throughput | Potassium voltage-gated channel subfamily KQT member 1 (Homo sapiens), P51787 | CHO-K1 KCNQ1, thallium flux FluxOR fluorescence; hits give high values | B-score at 10 µM | hit rate 0.35% among 310,000 | AID 2648, 2010;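 active = fluorescence ratio B-score, a plate-corrected score, at least three library SD, with initial intensity B-score within 5 SD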
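Assay system: CHO-K1 cells stably expressing KCNQ1; Medium: assay buffer with matched DMSO; Also added: K+/Tl+ depolarizing stimulus; Dosing: single dose; Timing: dye 90 min, compound 20 min, room temperature; Measured by: kinetic FluxOR thallium fluorescence, 10-s 1-Hz baseline, 110-s post-stimulus read; Read-out: peak-minus-minimum fluorescence over initial fluorescence, negative-control normalized, B-scored.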
KCNK9 block: KCNK9 potassium channel inhibitors, primary screen, HEK293 cells, thallium flux; B-score at 10 µM; AID 488922, 2010; FluxOR thallium flux fluorescence; hits give low values; hit rate 1.2% among 310,000; Potassium channel subfamily K member 9 (Homo sapiens), Q9NPC2;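 active = ratio B-score over 3 SD below the library mean, with starting fluorescence within 5 SD of its mean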;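 also: negative B-score means less thallium flux so channel inhibition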
KCC2 mod: KCC2 cotransporter modulators, thallium flux, primary screen, cell-based, HEK293 KCC2, FluoZin-2 fluorescence, MLSMR; KCC2 cells, thallium flux FluoZin-2 fluorescence; B-score of Tl+ flux slope (higher = more flux/activation; lower = inhibition) at 10 µM; hit rate 2.2% among 190,000; AID 1456, 2008;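 active = thallium flux slope and its plate-corrected score both differing from the plate sample mean at a set confidence after two filtering rounds, in either direction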;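 also: slope of fluorescence scaled to starting intensity during 10 to 20 s after thallium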
KCNQ1 block val: KCNQ1 potassium channel inhibitors, confirmation, cell-based, Tl flux, duplicate; shares compounds with KCNQ1 inh; KCNQ1 cell line, FluxOR thallium flux fluorescence; inhibition, % at 10 µM; hit rate 93% among 1,600; AID 588353, 2011;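 active = primary screen active, with duplicate mean exceeding buffer control mean plus 3 SD of buffer wells, cut at about 28% in these data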
CHO KCNQ1 ctr: thallium flux effects in parental CHO cells, counter-screen for KCNQ1 inhibitor project, cell-based, Tl flux. shares compounds with KCNQ1 inh. fluorescence ratio (Tl flux) at 10 µM. parental CHO-K1, FluxOR thallium flux fluorescence ratio; hits give low values; zero means no signal rise above baseline. hit rate 21% among 1,600;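 active = mean of duplicate thallium-flux fluorescence ratios in parental host cells more than 5 SD below the buffer control mean, cut at about 0.38 in these data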;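 also: ratio is peak minus minimum fluorescence divided by baseline fluorescence; actives read low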
KCNQ1 APC inh: KCNQ1 channel inhibitors, confirmation, orthogonal assay, cell-based, automated electrophysiology. hit rate 20% among 490. shares compounds with KCNQ1 inh. AID 624120, 2012. calls only at 10 µM. KCNQ1-CHO cells, automated patch clamp current;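 active = KCNQ1 current drop exceeding 3 SD of negative control wells, seen in both duplicate runs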;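 also: steady state current during a 2 s step from -80 to +40 mV; negative values mean current inhibition and positive values mean potentiation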
KCNQ2 spec: KCNQ2 channel inhibition, selectivity assay for KCNQ1 inhibitor project, cell-based. AID 651746, 2012. KCNQ2 cells, FluxOR thallium flux fluorescence. shares compounds with KCNQ1 inh. hit rate 71% among 1,600. inhibition, % at 10 µM;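 active = mean percent inhibition of the KCNQ2 thallium signal more than 5 SD above the buffer-only control wells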;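 also: KCNQ2 expressed in CHO cells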
KCNQ1 KCNE1 spec: KCNQ1/KCNE1 channel inhibition, selectivity assay for KCNQ1 inhibitor project, CHO-K1 cells, thallium flux, FluxOR; shares compounds with KCNQ1 inh; FluxOR thallium flux fluorescence; inhibition, % at 10 µM; hit rate 77% among 1,600; AID 652147, 2013;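 active = mean percent inhibition of duplicate wells above the buffer-only control mean plus 3 SD of those controls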
KCNK9 inh conf: KCNK9 potassium channel inhibitors, confirmation, HEK293 cells, thallium flux, duplicate. shares compounds with KCNK9 block. FluxOR thallium flux fluorescence. inhibition, % at 10 µM. hit rate 43% among 4,900. AID 492992, 2010;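 active = thallium signal inhibited by more than 5 SD of the compound-free buffer control wells, on both duplicate plates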
Kir21 sel: mouse Kir2.1 channel inhibition, confirmation, selectivity assay for KCNK9 modulator project, cell-based, HEK293, thallium flux; shares compounds with KCNK9 block; Kir2.1 cells, FluxOR thallium flux fluorescence; inhibition, % at 10 µM; hit rate 4% among 4,900; AID 492993, 2010;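 active = thallium signal drop more than 5 SD beyond the mean of the no-compound control wells, seen in both duplicate plates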;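 also: signal is fluorescence rise after thallium addition divided by baseline fluorescence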
HEK293 Tl ctr: thallium flux in non-induced HEK293 cells, confirmation, counter-screen for KCNK9 inhibitor project, cell-based, second counter screen, non-induced KCNK9-HEK293; FluxOR thallium flux; inhibition, % at 10 µM; shares compounds with KCNK9 block; hit rate 40% among 4,900;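 active = thallium signal drop beyond 5 SD of the untreated control mean, on both duplicate plates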
KCNK3 confirm: retest of human KCNK3 channel inhibitors, confirmation, CHO cells, FluxOR thallium flux, triplicate. shares compounds with KCNK3 block. FluxOR fluorescence; 0% buffer, 100% carvedilol maximal block. ratio percent of control, % at 10 µM. hit rate 99% among 2,400. AID 651638, 2012;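 active = ratio percent of control, averaged over triplicates, above buffer control mean plus 5 SD, cut at about 64% in these data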;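 also: ratio is the fluorescence rise from min to max over baseline after thallium stimulus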
KCNK3 uninduced: thallium flux inhibition in non-induced cells, primary screen, counter-screen for KCNK3 inhibitor project, cell-based, non-induced KCNK3 line, FluxOR thallium, triplicate. shares compounds with KCNK3 block. non-induced KCNK3 parental cells; hits give low values. thallium flux ratio (lower = more inhibition) at 10 µM. hit rate 40% among 2,400. AID 651747, 2012;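 active = thallium flux ratio, averaged over three wells, more than 5 SD below the buffer control mean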;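 also: host cells are CHO cells without KCNK3 induction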
Of the large screens only hits and unclear results are named; the others gave an inactive call (follow-up assays come after a bar, where shown).

O=C(c1cnc(Cl)c(Cl)c1)N1CCC(Cc2ccccc2)CC1	none | KCNK9 inh conf inactive | Kir21 sel inactive | HEK293 Tl ctr inactive
CCN(CC)S(=O)(=O)c1cc(NC(=O)C2CCN(c3ncnc4sc(C)c(C)c34)CC2)ccc1Cl	KCNK3 block -9.55, KCNQ1 inh 6 (no result: KCC2 mod) | KCNQ1 block val 58.0 | CHO KCNQ1 ctr inactive | KCNQ2 spec 72.0% | KCNQ1 KCNE1 spec 95.0% | KCNK3 confirm 102.0 | KCNK3 uninduced 0.157
COC(=O)c1cc(=O)n(-c2ccccc2)c(=Nc2ccccc2)s1	none
COc1ccc(-c2nc(-c3ccc(O)cc3O)cs2)cc1OC	KCNK3 block -11.5, KCNK9 block -13.2 | KCNK9 inh conf 49.5% | Kir21 sel inactive | HEK293 Tl ctr inactive | KCNK3 confirm 123.7 | KCNK3 uninduced inactive
CCn1cc(CN2CCCC(CNS(=O)(=O)c3cccc4cccnc34)C2)cn1 (centres undefined)	none (no result: KCC2 mod)
O=S(=O)(Nc1ccc(Br)cn1)c1ccc(Cl)s1	none (no result: KCC2 mod)
COc1cccc(NC(=O)[C@H](CC(C)C)NC(=O)N2CCn3c2nc2ccccc23)c1	KCNK9 block -9.9 (no result: KCC2 mod) | KCNK9 inh conf inactive | Kir21 sel inactive | HEK293 Tl ctr inactive
